# NLRP3 yeast inh: NALP3 inhibition in yeast; Yeast reconstituted NLRP3/ASC/caspase-1, beta-gal luminescence, 24 h; inhibition, % at 10 µM; 330,000 tested, 0.39% active;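 active = inhibition of 50% or more; inactive = inhibition below 50%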;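 note: plate controls were induced DMSO wells for no effect and uninduced yeast grown without galactose for full effect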
# NALP1 yeast inh: NALP1 inhibition; S. cerevisiae NALP1/ASC/caspase-1 growth, X-gal OD620, 72 h; inhibition, % at 10 µM; 280,000 tested, 0.61% active; AID 2071; in the data active = inhibition mostly above about 24%, no sharp cut-off; inactive = mostly below about 32%
# T cruzi repl: T. cruzi replication inhibition; AID 1885; inhibition, % (no concentration beside the values); 300,000 tested, 1.4% active; T. cruzi beta-gal in NIH3T3, luminescence, 90 h;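 active = mean inhibition across valid replicates above about 55%, limit read from the data; inconclusive = mean below that limit but half or more replicates reach it; inactive = mean below it, under half of replicates reach it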;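 note: signal also drops with host cell toxicity which is not excluded here; 0% = plate median of DMSO wells and 100% = zero luminescence signal; higher percent means less beta-gal luminescence so fewer parasites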
#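 assay system = mouse NIH/3T3 fibroblasts infected with β-gal-expressing T. cruzi Tulahuen C4 | input = 5,000 NIH/3T3 host cells per well | buffer or medium = DMEM plus 2% FBS | timing = 3 h host attachment, then at least 90 h co-culture | measured by = GalScreen luminescence, 60 min | evaluation = luminescence reflecting intracellular parasite burden, expressed as percent inhibition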
# PolyA inhibitor: inhibitors of polyadenylation in S. cerevisiae; S. cerevisiae SKY197-pL101 polyadenylation reporter, beta-gal luminescence; efflux-impaired pdr1/pdr3 knockout yeast; score 100 = 6 SD above DMSO; activity score, % at 12 µM; 300,000 tested, 0.02% active;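 active = lowest replicate activity score at least 50, where 100 means six control SD above control mean; inconclusive = lowest score under 50 but half or more replicates reach 50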;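 note: yeast exposed to compound for 9 h at 30 °C; higher score means more reporter readthrough which indicates perturbed polyadenylation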
# L major viab: inhibitors of Leishmania major promastigote growth; Leishmania major promastigotes, resazurin fluorescence viability; inhibition, % at 10 µM; 200,000 tested, 9% active; in the data active = inhibition above about 50%;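 note: promastigotes grown with compound for 44 hours at 28 °C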
# Calb FLC: C. albicans growth modulation with fluconazole; C. albicans CaCi-2 + fluconazole, Alamar Blue growth, 48 h; growth inhibition, % (test concentration not listed); 300,000 tested, 0.57% active; AID 1979;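 active = growth inhibition above about 58% in most replicates, limit read from the data, passing the limit was not always enough; inconclusive = exactly half the replicates above a set limit; inactive = most replicates below a set limit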;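 note: all wells also contain fluconazole at 8 µg/ml as a sub-toxic cotreatment; 0% = median of DMSO wells and 100% = median of geldanamycin control wells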
# An asterisk follows results filed as active; ? = inconclusive; . = not tested or not shown. The sample as a whole holds a higher share of hits than the screen did.
SMILES,NLRP3 yeast inh,NALP1 yeast inh,T cruzi repl,PolyA inhibitor,L major viab,Calb FLC
CCOC(=O)c1c(NC(=O)CSc2nnc3c(n2)[nH]c2ccccc23)sc2c1CCN(C)C2,10,.,77*,11,100*,-4
Cc1ccccc1OCc1nc2ccccc2c(=O)n1/N=C/c1cn[nH]c1-c1ccccc1,23,22,16,6,100*,3
CCOc1ccc2cc(/C=C/C(=O)c3ccco3)c(Cl)nc2c1,33,-5,-3,7,64*,42
Cc1nc(/C(N)=N/OC(=O)c2c(-c3ccccc3Cl)noc2C)cs1,7,.,2,-1,.,6
CCCCCCCCCOC(=O)C[n+]1csc(CCO)c1C,23,44,5,-9,98*,-52
CCN(C(=O)COC(=O)c1ccc(S(=O)(=O)N2CCCc3ccccc32)cc1)C1CCS(=O)(=O)C1 (configuration not stated),21,19,-2,-6,2,10
Cc1ccc(S(=O)(=O)N2CCN(C(=O)CCn3cncn3)CC2)cc1C,9,3,2,12,.,-16
CN(c1ccccc1)S(=O)(=O)c1ccc(C(=O)Nc2nnc(C3CC3)o2)cc1,-2,-2,?,-8,98*,-13
CC#CC[N+](C)(C)CCCCCCCCCCCC,35,43,73*,-4,100*,101*
C#CCNC(=O)C1=C[C@H](C)C[C@H](OCc2ccc(CO)cc2)O1,17,.,-3,15,.,-1
Clc1ccc(SCc2nc3ccccc3[nH]2)cc1,31,6,-5,11,7,0
COc1ccc(-c2nc(CN(Cc3cnn(C)c3)C(C)C)c(C)o2)c(OC)c1,6,6,-3,2,-9,-5
CC(=O)N1C(C(=O)O)CSC1c1ccc(C)cc1 (configuration not stated),7,42*,-10,-12,-4,-1
COc1cccc(CSc2nc3ccccc3cc2C=O)c1,41,8,2,-9,97*,-2
COc1ccc(NC(=S)N(C)CC2COc3ccccc3O2)cc1 (configuration not stated),15,4,-4,-6,5,-6
COc1ccc(C(=O)NCC2CCCCC2)cc1S(=O)(=O)N1CCOCC1,3,.,.,.,.,.
CC(C)(C)c1csc(NC(=O)Cn2cnc3ccccc3c2=O)n1,34,0,4,31,26,?
CSCCC(=O)Nc1cc(S(=O)(=O)N2CCOCC2)ccc1N1CCN(C)CC1,17,15,65*,8,-6,-5
O=C(NCC1CCCO1)C(=O)N/N=C/c1ccc(OCc2ccccc2Cl)cc1 (configuration not stated),8,.,-11,1,.,2
CCOc1ccc2nc(NC(=O)c3ccc(OCC4CCCO4)cc3)sc2c1 (configuration not stated),9,36,45,-4,86*,-3
Cc1cc(C)nc(/N=C(\N)Nc2ccc(OCc3ccccc3)cc2)n1,9,-5,45,-10,100*,-18
Fc1cccc(/C=N/Nc2nc3ccccc3[nH]2)c1,30,-12,28,-3,83*,0
CN1CCN(Cc2c(O)ccc3c(-c4ccccc4)cc(=O)oc23)CC1,-12,-9,23,6,80*,2
CCOc1ccc2c(c1)C(N(CCN1CCOCC1)C(=S)Nc1ccccc1OC)CC(C)(C)O2 (configuration not stated),3,1,-5,1,59*,11
Cc1cccc(C)c1NC(=S)N(Cc1ccccc1)Cc1cccnc1,2,-10,79*,-12,89*,-21
SMILES,NLRP3 yeast inh,NALP1 yeast inh,T cruzi repl,PolyA inhibitor,L major viab,Calb FLC
COc1ccc(CNS(=O)(=O)c2ccc3c(c2)CCN3C(=O)C2CCC2)cc1,9,10,-3,5,.,7
Cc1ccc(Nc2nc(N3CCOCC3)c3ccccc3n2)cc1,37,21,26,6,88*,-17
O=C(COC(=O)c1cccnc1Cl)Nc1cc(S(=O)(=O)N2CCCCC2)ccc1Cl,13,19,5,7,-1,-22
COC(=O)[C@@H]1CCCN1Cc1nc(Cc2ccccc2F)no1,17,8,9,-11,6,92*
O=C(O)c1ccc(C(=O)O)c(C(=O)c2ccc(NC(=O)c3ccccc3)cc2)c1,-2,22,-12,-7,.,7
Cc1cc(Nc2ccccc2)nc(NCc2ccccc2)n1,36,42,37,7,100*,97*
CCOc1ccccc1CNC(=O)C1CCCN(c2nn3c(=O)cc(C)nc3s2)C1 (configuration not stated),-8,6,-5,4,.,-23
O=C(Nc1cccc(-c2nnc(-c3ccco3)o2)c1)c1ccccc1,28,3,-4,4,3,38
CCOC(=O)N1CCC(NC(=O)c2ccc3c(=O)n4c(nc3c2)CCCC4)CC1,3,7,-14,3,2,-10
O=C(c1ccccn1)N1CCCC(N2CCN(c3ccccc3)CC2)C1 (configuration not stated),-7,0,5,5,.,7
CCN(CC)CCN(C(=O)C1CCCCC1)c1nc2cc3c(cc2s1)OCO3,21,18,61*,8,.,-13
O=C(c1ccc(F)cc1)N1CCN(c2ccc([N+](=O)[O-])cc2-n2cccc2)CC1,5,.,4,-13,.,15
CCN(c1ccccc1)S(=O)(=O)c1ccc(Oc2ccc(-n3ccnc3)cc2)nc1,-4,.,45,-13,76*,1
CCn1c(=O)n(CC)c2cc(N3CCCC3)c(NC(=O)c3ccc(C)cc3)cc21,15,2,-14,4,.,1
Cc1cccc(C)c1OCc1cc(C(=O)N(Cc2nccn2C)C(C)C)no1,12,14,10,-3,.,-14
O=C(NCCc1ccccc1)c1ccc2nc(-c3ccco3)c(-c3ccco3)nc2c1,16,27,-1,-8,72*,-4
COc1cccc(OC)c1C(=O)NC(=S)NNC(=O)[C@H]1C[C@@H]1c1ccccc1,23,-14,-59,-7,.,-7
CCN(CC(=O)NCc1ccccn1)S(=O)(=O)c1ccc(OC)cc1,-11,12,4,-5,.,-6
CCOC(=O)[C@H]1[C@H]2COc3cc(OC)ccc3[C@@H]2N2C(=O)CN(Cc3ccc(OC)cc3)C(=O)[C@@]12C,5,.,.,.,.,.
COc1ccc2ccccc2c1CNC(C)CCc1ccccc1 (configuration not stated),6,20,56*,-12,.,?
COc1cc(CNCc2cccnc2)ccc1OCc1ccccc1,7,13,-6,13,96*,-35
O=C(c1ccc(Cl)c(S(=O)(=O)N2CCCCCC2)c1)N1CCN(c2ccccn2)CC1,22,11,29,-7,6,-1
CCC1C/C(=C\c2cccnc2)C(=O)/C(=C/c2cccnc2)C1 (configuration not stated),.,76*,.,.,100*,.
COc1ccc(Cn2c(-c3ccc(Br)cc3)c[n+]3ccccc23)cc1,18,.,70*,-9,99*,28
N#C/C(=C\c1ccc([N+](=O)[O-])o1)c1nc2ccccc2[nH]1,-4,101*,49,711*,100*,25

# Compound activity from PubChem.
